This is a sample that favours compounds with a hit; in the whole collection about 4% have one here.
KCNQ1 pot: potentiates or activates the human KCNQ1 potassium channel. AID 2648. B-score at 10 µM. 310,000 tested, 0.35% active. CHO-K1 KCNQ1, thallium flux FluxOR fluorescence; stronger effect = higher value;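 active = fluorescence ratio B-score, a plate-corrected score, at least three library SD, with initial intensity B-score within 5 SD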
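Assay system: CHO-K1 cells stably expressing KCNQ1. Medium: assay buffer for compound exposure, DMSO matched across wells. Timing: 37 °C overnight plating, 90-min dark dye load, 20-min compound pretreatment. Signal: kinetic FluxOR fluorescence, 10 s baseline plus 110 s post-stimulus.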
KCNQ1 inh: human KCNQ1 channel inhibition; P51787; CHO-K1 KCNQ1, FluxOR thallium flux fluorescence; stronger effect = higher value; B-score at 10 µM; 310,000 tested, 1.3% active;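 active = compounds whose thallium flux B-score, printed positive for inhibition, exceeds three library SD while starting fluorescence stays within three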;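 also: channel opened by potassium depolarization with thallium stimulus after 20 min compound exposure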
hERG rescue: hERG (human) protection from proarrhythmic block; Q12809; CHO-hERG, FluxOR thallium flux, dofetilide IC70 present; activation (rescue from dofetilide block), less the hit threshold, % at 10 µM; 310,000 tested, 0.51% active;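 active = activation above the mean of controls blocked by dofetilide plus 5 SD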;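 also: thallium influx through hERG after potassium depolarization seen as dye fluorescence rise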
KCNK3 block: human KCNK3 channel inhibition, primary screen. CHO-KCNK3 thallium flux, FluxOR fluorescence; stronger effect = lower value. 340,000 tested, 0.84% active. B-score at 10 µM;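 active = B-score under library mean minus 4 SD, starting fluorescence ratio at most library mean plus 5 SD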;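 also: more negative B-score means stronger inhibition of thallium flux through KCNK3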
PHOSPHO1 inh: inhibitors of human PHOSPHO1 phosphatase. 290,000 tested, 1.1% active. inhibition, % at 13.3 µM. Q8TCT1. recombinant PHOSPHO1, absorbance phosphatase assay. AID 1565; in the data active = inhibition above about 60%
Target sequence (Q8TCT1 whole entry, looked up): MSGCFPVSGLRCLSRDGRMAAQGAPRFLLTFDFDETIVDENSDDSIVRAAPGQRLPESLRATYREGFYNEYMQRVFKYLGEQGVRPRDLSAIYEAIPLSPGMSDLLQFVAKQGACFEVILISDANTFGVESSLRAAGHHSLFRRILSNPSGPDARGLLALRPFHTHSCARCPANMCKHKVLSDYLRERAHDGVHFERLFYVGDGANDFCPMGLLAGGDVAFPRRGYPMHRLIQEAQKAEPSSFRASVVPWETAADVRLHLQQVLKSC
KCNK9 inh: human KCNK9 channel inhibition; AID 488922; B-score at 10 µM; 310,000 tested, 1.2% active; HEK293 KCNK9, FluxOR thallium flux fluorescence; stronger effect = lower value;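 active = ratio B-score over 3 SD below the library mean, with starting fluorescence within 5 SD of its mean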;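 also: negative B-score means less thallium flux so channel inhibition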
KCNK9 block conf: confirmation of human KCNK9 potassium channel inhibitors. shares compounds with KCNK9 inh. HEK293 KCNK9 cells, FluxOR thallium flux fluorescence. inhibition, % at 10 µM. 4,900 tested, 43% active. AID 492992;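 active = thallium signal inhibited by more than 5 SD of the compound-free buffer control wells, on both duplicate plates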;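 also: 0% = assay buffer control wells without compound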
Kir2-1 spec: selectivity of KCNK9 modulators against mouse Kir2.1. Kir2.1 cells, FluxOR thallium flux fluorescence. shares compounds with KCNK9 inh. 4,900 tested, 4% active. AID 492993. inhibition, % at 10 µM;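 active = thallium signal drop more than 5 SD beyond the mean of the no-compound control wells, seen in both duplicate plates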;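 also: signal is fluorescence rise after thallium addition divided by baseline fluorescence; plate controls were assay buffer only for no effect and full block by chlorpromazine control for full effect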
Target sequence (P35561 whole entry, looked up): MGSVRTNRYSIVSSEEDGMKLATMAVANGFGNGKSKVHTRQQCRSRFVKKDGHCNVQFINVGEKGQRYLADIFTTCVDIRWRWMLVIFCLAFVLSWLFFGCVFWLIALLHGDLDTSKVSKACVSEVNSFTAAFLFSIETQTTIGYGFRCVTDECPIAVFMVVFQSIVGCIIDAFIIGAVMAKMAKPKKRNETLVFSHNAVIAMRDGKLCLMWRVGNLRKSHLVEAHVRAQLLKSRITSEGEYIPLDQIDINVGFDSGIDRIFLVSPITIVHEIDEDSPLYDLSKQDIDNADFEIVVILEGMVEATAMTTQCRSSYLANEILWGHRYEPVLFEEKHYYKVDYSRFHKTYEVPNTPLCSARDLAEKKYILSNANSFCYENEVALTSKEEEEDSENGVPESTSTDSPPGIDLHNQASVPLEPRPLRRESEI
HEK293 Tl ctr: second counter-screen for KCNK9 modulators: effect in non-induced cells. shares compounds with KCNK9 inh. non-induced KCNK9-HEK293, FluxOR thallium flux. inhibition, % at 10 µM. 4,900 tested, 40% active. AID 492997;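 active = thallium signal drop beyond 5 SD of the untreated control mean, on both duplicate plates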;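 also: plate controls were buffer only IC0 wells for no effect and SID17386958 at its maximal inhibitory level for full effect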
KCNK3 inh conf: human KCNK3 channel inhibition, confirmation assay. CHO-KCNK3 thallium flux, FluxOR fluorescence; 0% buffer, 100% carvedilol maximal block. ratio percent of control, % at 10 µM. 2,400 tested, 99% active. shares compounds with KCNK3 block;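 active = ratio percent of control, averaged over triplicates, above buffer control mean plus 5 SD, cut at about 64% in these data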;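 also: ratio is the fluorescence rise from min to max over baseline after thallium stimulus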
KCNK3 uninduced: activity in cells without induced KCNK3 expression | shares compounds with KCNK3 block | non-induced KCNK3 parental cells, FluxOR thallium flux; stronger effect = lower value | AID 651747 | thallium flux ratio (lower = more inhibition) at 10 µM | 2,400 tested, 40% active;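 active = thallium flux ratio, averaged over three wells, more than 5 SD below the buffer control mean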;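 also: host cells are CHO cells without KCNK3 induction; ratio is peak minus trough fluorescence over baseline then normalized to buffer controls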
Active calls of the source: *; i = inactive; x = not tested or not shown.

SMILES	KCNQ1 pot	KCNQ1 inh	hERG rescue	KCNK3 block	PHOSPHO1 inh	KCNK9 inh	KCNK9 block conf	Kir2-1 spec	HEK293 Tl ctr	KCNK3 inh conf	KCNK3 uninduced
CCOC(=O)c1ccc(NC(=O)COc2ccccc2CNCCc2ccccc2)cc1	i	11*	-25.2	-11.9*	8.3	-8.15*	30.0%*	i	i	103.7*	i
CCC(=O)Nc1nnc(SCC(=O)NCC2CCCO2)s1 (configuration not stated)	i	i	-5.2	i	9.6	i	x	x	x	x	x
CCOC(=O)/C(C#N)=C(C)/C=C1\Sc2ccccc2N1CC	i	i	-4.6	i	0.7	i	x	x	x	x	x
Cn1cccc1/C=C1\CCC/C(=C\c2cccn2C)C1=O	i	14*	-36.2	-12*	27.9	-9.56*	77.5%*	60.5%*	i	0.0	i
Cc1ccc(-n2c(=O)c3c4c(sc3n3c(=S)[nH]nc23)CCC4)cc1	i	i	-15.8	i	-31.5	i	x	x	x	x	x
O=C(Oc1ccc2ccccc2c1Br)N1CCCCCC1	i	i	-13.2	i	25.4	-12.2*	68.0%*	i	36.0%*	108.3*	i
CCCCN(CCCC)S(=O)(=O)c1ccc(NC(=O)c2cccs2)cc1	i	i	-18.8	i	0.2	-8.64*	48.0%*	i	44.0%*	120.7*	0.154*
COc1ccc(C2CC(c3cccs3)=NN2C(=O)COC(=O)C2CCCCC2)cc1OC (configuration not stated)	i	i	-11.3	-9.58*	24.5	-14.8*	43.0%*	i	37.5%*	103.3*	i
O=C(O)c1nn(-c2ccccc2-c2n[nH]c(=O)[nH]c2=O)c(=O)[nH]c1=O	i	i	-7.0	x	-7.8	i	x	x	x	x	x
CCOC(=O)C1=C(C)NC(=O)C(C#N)C1c1ccco1 (configuration not stated)	i	i	-9.1	i	34.6	i	x	x	x	x	x
Fc1ccc(C(CCCn2nnc(-c3cccnc3)n2)c2ccc(F)cc2)cc1	i	15*	-17.6	-15.3*	15.9	-12.5*	55.0%*	i	37.5%*	148.3*	i
Cc1ccc(NC(=O)c2sc3ccccc3c2Cl)nc1	i	i	-6.4	i	-27.2	-15.1*	55.5%*	i	30.0%*	87.3*	i
COc1ccc(CCNc2nc(C)nc3c2nnn3Cc2ccccc2)cc1	i	i	-2.3	i	x	i	i	i	i	x	x
COC(/C(=N/O)c1ccc(Cl)cc1)c1ccccc1 (configuration not stated)	i	11*	-20.4	-9.66*	x	-10.1*	38.5%*	i	48.0%*	114.3*	0.158*
Cc1cc2cccc(C)c2nc1SCC(=O)NC1CCCCC1	i	i	-1.6	-9.5*	46.2	-12.3*	i	i	i	92.3*	i
CN(CC(=O)Nc1cc(Cl)cc(Cl)c1)Cc1cccs1	i	i	-3.5	-13*	32.5	-14.2*	63.0%*	i	44.0%*	122.0*	0.158*
Cc1ccc(Cl)cc1N1CCN(C2CCCCC2NS(=O)(=O)c2ccccc2)CC1 (configuration not stated)	i	i	-9.8	-9.35*	-18.3	-17.1*	54.5%*	i	43.0%*	111.7*	0.144*
Cc1ccc(S(=O)(=O)/C(C#N)=C/c2c(N3CCN(C)CC3)nc3c(C)cccn3c2=O)cc1	i	i	-4.9	i	4.9	i	x	x	x	x	x
Cc1ccc(SCc2cc(=O)[nH]c(/N=C(\N)Nc3ccc(C)c(C)c3)n2)cc1	i	i	-9.1	i	-152.0	i	i	i	i	x	x
CC1(C)CC(=O)C2=C(C1)N1C(=C(C#N)C2c2ccccc2Cl)N=C(N)c2ccccc21 (configuration not stated)	i	i	-9.9	-12.8*	-13.5	-14.9*	41.5%*	i	44.0%*	90.0*	i
CC(C)S(=O)(=O)c1csc(NC(=O)Nc2cc(Cl)ccc2Cl)c1Cl	i	i	-7.6	-11.4*	46.5	-8.19*	54.0%*	i	38.5%*	139.0*	0.142*
NNC(=O)COc1cccc2cccnc12	i	i	-2.7	i	2.9	i	x	x	x	x	x
COc1cc2c(cc1OC)CN(C(=O)c1cccc(S(=O)(=O)N3CCc4ccccc43)c1)CC2	x	x	x	i	x	x	x	x	x	x	x
CC(C)(CO)NC(=O)C(c1ccccc1)c1ccccc1	i	i	-4.3	i	-17.0	i	x	x	x	x	x
CCOc1ccccc1NC(=O)c1ccc2ccccc2c1	i	i	-8.2	-9.74*	30.1	-10.6*	63.5%*	i	32.5%*	113.0*	i
SMILES	KCNQ1 pot	KCNQ1 inh	hERG rescue	KCNK3 block	PHOSPHO1 inh	KCNK9 inh	KCNK9 block conf	Kir2-1 spec	HEK293 Tl ctr	KCNK3 inh conf	KCNK3 uninduced
C=CCSc1nc(N)c(C(=O)Nc2ccccc2OC)cc1C(=O)Nc1ccccc1	i	i	-9.3	-11*	0.3	-8.7*	27.0%*	i	i	107.3*	i
COc1ccc(N/N=C(/N=Nc2nc(C)cc(=O)[nH]2)c2ccccc2)cc1	i	i	-9.9	i	51.2	i	x	x	x	x	x
O=C(Nc1ccc(Cl)cn1)c1ccccc1SCc1ccccc1	i	i	-6.0	-10.9*	14.1	-15.1*	77.5%*	i	47.0%*	128.3*	0.152*
COc1cc(/C=C2\SC(=S)N(C(Cc3ccccc3)C(=O)O)C2=O)ccc1O (configuration not stated)	i	i	-20.4	i	-2.1	i	x	x	x	x	x
Cc1cccc(N2CCN(C3CCCCC3NS(=O)(=O)c3ccccc3)CC2C)c1 (configuration not stated)	i	i	-9.4	-9.25*	17.1	-15.5*	44.0%*	i	45.0%*	115.0*	0.153*
O=C(COc1ccc(Cl)cc1)NC1CC1	i	i	0.5	i	-6.2	i	x	x	x	x	x
CCn1c(SCC(=O)NC2CCCCC2)nnc1-c1cc2cccc(OC)c2o1	i	i	-9.4	i	33.1	i	i	i	i	x	x
CCOC(=O)c1ccc(/C=C2\c3ccccc3C(=O)N2c2ccccc2)cc1F	x	x	x	i	x	x	x	x	x	x	x
COc1ccccc1-c1ccc(SCc2ccc(C)cc2)nn1	i	i	-23.7	i	34.1	i	i	i	i	x	x

Screening results: PubChem, several laboratories
